By pIC50 is commonly meant −log10 of the IC50, conventionally taken in molar units. Higher therefore signals a low IC50. The term pEC50 denotes the negative decadic logarithm of the EC50, by convention in mol/L.

We go through 35 compounds from ChEMBL document CHEMBL1138097, “Lysine sulfonamides as novel HIV-protease inhibitors: Nepsilon-acyl aromatic alpha-amino acids” (Bioorg Med Chem Lett, 2006).

For assay [1], the target named is Human immunodeficiency virus type 1 protease (Human immunodeficiency virus 1, UniProt Q72874). The experiment in a line: Inhibition of HIV aspartyl protease. In outline:
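Assayed on purified HIV protease with a fluorescence rate readout (RFU/min). IC50 was taken from a dose–response curve. Ki came from fitting initial rates (200–600 s) to a tight-binding equation that accounts for protease concentration. Values are means of at least two experiments.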

Assay [2] concerns Human immunodeficiency virus 1. The experiment in a line: Antiviral activity against HIV1 NL4-3 in MT4 cells. It is filed as functional, organism-based. The conditions noted are these: Human immunodeficiency virus 1, NL4-3, MT4. In outline:
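Whole-cell cytopathic assay in MT-4 cells infected with the molecular clone HIV-1 NL4-3. EC50 is the mean of at least two experiments.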

The subject of assay [3] is Human immunodeficiency virus 1. The experiment in a line: Antiviral activity against HIV1 multi PI resistant strain 4596. The conditions noted are these: Human immunodeficiency virus 1, 4596. It is filed as functional, organism-based. An outline of the steps:
(§1)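 EC50 values come from a whole-cell cytopathic anti-viral assay, reported as the mean of at least three experiments. For line 2, the multi-PI-resistant strain 4596 carries protease mutations 82T, 84V, 10R and 63P. For line 1, the saquinavir-resistant strain SaqR carries protease mutations 48V and 90M.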

Assay [4] relates to Human immunodeficiency virus 1. The experiment in a line: Antiviral activity against HIV1 Saquinavir resistant strain SaqR. The conditions noted are these: Human immunodeficiency virus 1, SaqR. It is filed as functional, organism-based. In outline:
as §1

The structures appear in SMILES notation. pEC50, pIC50: −log10 of the molar value.

For the compound `CC(C)CN([C@H](CO)CCCCNC(=O)[C@@H](NC(=O)c1ccccn1)C(c1ccccc1)c1ccccc1)S(=O)(=O)c1ccc(N)cc1`, in assay [1], the pIC50 is 9.34. In addition, the values for the pEC50 in assay [2] and in assay [3] were 7.17 and 6.79, respectively.

Take `CC(C)CN([C@H](CO)CCCCNC(=O)[C@@H](NC(=O)N1CCOCC1)C(c1ccccc1)c1ccccc1)S(=O)(=O)c1ccc(N)cc1`: the pIC50 in assay [1] is 9.29. Moreover, the pEC50 in assay [2] was 7.11.

With `COC(=O)N[C@@H](C(=O)NCCCC[C@@H](CO)N(CC(C)C)S(=O)(=O)c1ccc(N)cc1)C(c1ccccc1)c1ccccc1`, the pIC50 in assay [1] was 7.89. This compound also had a negative-log EC50 (pEC50) in assay [2] of 6.07.

As to `CC(C)CN([C@H](CO)CCCCNC(=O)[C@@H](NC(=O)c1ccncc1)C(c1ccccc1)c1ccccc1)S(=O)(=O)c1ccc(N)cc1`, the pIC50 in assay [1] is 9.19. In addition, the pEC50 in assay [2] was 7.49; in assay [3] it was 7.59.

As to `Cc1ncccc1C(=O)N[C@H](C(=O)NCCCC[C@@H](CO)N(CC(C)C)S(=O)(=O)c1ccc(N)cc1)C(c1ccccc1)c1ccccc1`, in assay [1], the pIC50 was 9.40. Also, the pEC50 in assay [2] is 7.38; in assay [3], 7.44.

`CC(=O)N[C@H](C(=O)NCCCC[C@@H](CO)N(CC(C)C)S(=O)(=O)c1ccc(N)cc1)C(c1ccccc1)c1ccccc1` showed a pIC50 in assay [1] of 8.82. Further, the pEC50 in assay [2] and in assay [3] was 7.18 in each case.

Regarding `CC(C)CN([C@H](CO)CCCCNC(=O)[C@@H](N)C(c1ccccc1)c1ccccc1)S(=O)(=O)c1ccc(N)cc1`, the pIC50 in assay [1] is 9.30. Besides, the negative-log EC50 (pEC50) in assay [2] was 7.36; in assay [3], 7.37.

`COc1cc(C(=O)N[C@@H](C(=O)NCCCC[C@@H](CO)N(CC(C)C)S(=O)(=O)c2ccc(N)cc2)C(c2ccccc2)c2ccccc2)ccc1O` gave a pIC50 in assay [1] of 9.30. In addition, the results for the pEC50 in assay [2] and in assay [3] were 7.85 and 7.64, respectively.

`CC(C)CN([C@H](CO)CCCCNC(=O)[C@@H](NC(=O)c1ncccc1O)C(c1ccccc1)c1ccccc1)S(=O)(=O)c1ccc(N)cc1`: the pIC50 in assay [1] is 9.05. The pEC50 in assay [2] is 6.82; in assay [3], 6.73.

Compound `CC(C)CN([C@H](CO)CCCCNC(=O)[C@@H](NC(=O)OCc1ccccn1)C(c1ccccc1)c1ccccc1)S(=O)(=O)c1ccc(N)cc1` gave a pIC50 in assay [1] of 9.92. The negative logarithm of the EC50 (pEC50) in assay [2] was 7.77; in assay [3], 7.74; in assay [4], 7.85.

`COC(=O)N[C@H](Cc1cccc2ccccc12)C(=O)NCCCC[C@@H](CO)N(CC(C)C)S(=O)(=O)c1ccc(N)cc1` showed a pIC50 in assay [1] of 8.92. In assay [2], this compound gave a pEC50 of 6.92.

In assay [1], `COC(=O)N[C@H](Cc1ccc2ccccc2c1)C(=O)NCCCC[C@@H](CO)N(CC(C)C)S(=O)(=O)c1ccc(N)cc1` showed a pIC50 of 8.92. Besides, the pEC50 in assay [2] is 6.59.

In turn, `COC(=O)N[C@H](Cc1ccccc1-c1ccccc1)C(=O)NCCCC[C@@H](CO)N(CC(C)C)S(=O)(=O)c1ccc(N)cc1` showed a pIC50 in assay [1] of 9.28. In addition, the pEC50 in assay [2] is 6.70.

The compound `COC(=O)N[C@H](Cc1ccccc1)C(=O)NCCCC[C@@H](CO)N(CC(C)C)S(=O)(=O)c1ccc(N)cc1` showed a pIC50 in assay [1] of 7.92. The compound also gave a pEC50 in assay [2] of 5.70.

`COC(=O)N[C@@H](C(=O)NCCCC[C@@H](CO)N(CC(C)C)S(=O)(=O)c1ccc(N)cc1)c1ccccc1`: the negative logarithm of the IC50 (pIC50) in assay [1] is less than 6.52.

Take `COC(=O)N[C@H](CCc1ccccc1)C(=O)NCCCC[C@@H](CO)N(CC(C)C)S(=O)(=O)c1ccc(N)cc1`: the pIC50 in assay [1] was 7.40. In assay [2], this compound showed a pEC50 of 5.05.

As to `COC(=O)N(C)[C@H](Cc1ccccc1)C(=O)NCCCC[C@@H](CO)N(CC(C)C)S(=O)(=O)c1ccc(N)cc1`, in assay [1], the pIC50 is 8.19. Further, the pEC50 in assay [2] was 6.00.

The compound `CC(C)CN([C@H](CO)CCCCNC(=O)[C@@H](NC(=O)c1cccnc1)C(c1ccccc1)c1ccccc1)S(=O)(=O)c1ccc(N)cc1` had a pIC50 in assay [1] of 9.17. For the same compound, the pEC50 in assay [2] was 7.41; in assay [3] it was 7.60.

With `CC(C)CN([C@H](CO)CCCCNC(=O)[C@@H](NC(=O)OCc1cccnc1)C(c1ccccc1)c1ccccc1)S(=O)(=O)c1ccc(N)cc1`, in assay [1], the pIC50 was 9.32. Moreover, the pEC50 in assay [2] and in assay [3] was 7.74 each time.

As to `COC(=O)N[C@@H](C(=O)NCCCC[C@H](CO)N(CC(C)C)S(=O)(=O)c1ccc(N)cc1)C(c1ccccc1)c1ccccc1`, the pIC50 in assay [1] was less than 6.52. In assay [2], the pEC50 is less than 4.00.

The compound `CC(C)CN([C@H](CO)CCCCNC(=O)[C@@H](NC(=O)Cc1cccnc1)C(c1ccccc1)c1ccccc1)S(=O)(=O)c1ccc(N)cc1` had a pIC50 in assay [1] of 9.62. Moreover, the pEC50 in assay [2] is 6.71; in assay [3] it was 6.89.

`CC(C)CN([C@H](CO)CCCCNC(=O)[C@@H](NC(=O)c1cccc(O)c1)C(c1ccccc1)c1ccccc1)S(=O)(=O)c1ccc(N)cc1`: in assay [1], the pIC50 is 9.40. For the same compound, the figures for the pEC50 in assay [2] and in assay [3] were 7.19 and 7.52, respectively.

As for `CC(C)CN([C@H](CO)CCCCNC(=O)[C@@H](NC(=O)c1ccc(O)c([N+](=O)[O-])c1)C(c1ccccc1)c1ccccc1)S(=O)(=O)c1ccc(N)cc1`, in assay [1], the pIC50 was 9.25. Moreover, the pEC50 in assay [2] was 7.26; in assay [3] it was 7.46.

With `COC(=O)N[C@H](C(=O)NCCCC[C@H](CO)N(CC(C)C)S(=O)(=O)c1ccc(N)cc1)C(c1ccccc1)c1ccccc1`, in assay [1], the negative logarithm of the IC50 (pIC50) is 7.60. The pEC50 in assay [2] is 5.52.

`CC(C)CN([C@H](CO)CCCCNC(=O)[C@@H](NC(=O)C1CC1)C(c1ccccc1)c1ccccc1)S(=O)(=O)c1ccc(N)cc1`: the pIC50 in assay [1] is 9.37. For the same compound, the figures for the pEC50 in assay [2], in assay [3] and in assay [4] were 7.60, 7.34 and 7.77, respectively.

Compound `CC(C)CN([C@H](CO)CCCCNC(=O)[C@@H](NC(=O)N(C)C)C(c1ccccc1)c1ccccc1)S(=O)(=O)c1ccc(N)cc1` gave a pIC50 in assay [1] of 9.36. Also, the pEC50 in assay [2] was 7.21; in assay [3], 7.25.

Turning to `CC(C)CN([C@H](CO)CCCCNC(=O)[C@@H](NC(=O)c1cnccc1O)C(c1ccccc1)c1ccccc1)S(=O)(=O)c1ccc(N)cc1`, in assay [1], the negative-log IC50 (pIC50) is 9.30.

With `CC(C)CN([C@H](CO)CCCCNC(=O)[C@@H](NC(=O)C1CCCCC1)C(c1ccccc1)c1ccccc1)S(=O)(=O)c1ccc(N)cc1`, in assay [1], the pIC50 was more than 8.42. In addition, the pEC50 in assay [2] is 7.03; in assay [3], 6.73.

`CC(C)CN([C@H](CO)CCCCNC(=O)[C@@H](NC(=O)c1ccc[nH]1)C(c1ccccc1)c1ccccc1)S(=O)(=O)c1ccc(N)cc1` showed a pIC50 in assay [1] of 9.37. For the same compound, the figures for the pEC50 in assay [2] and in assay [3] were 7.47 and 7.29, respectively.

As to `CC(C)CN([C@H](CO)CCCCNC(=O)[C@@H](NC(=O)c1ccc([N+](=O)[O-])c(O)c1)C(c1ccccc1)c1ccccc1)S(=O)(=O)c1ccc(N)cc1`, the negative logarithm of the IC50 (pIC50) in assay [1] was 9.48. The results for the pEC50 in assay [2] and in assay [3] were 7.80 and 8.00, respectively.

The compound `CC(C)CN([C@H](CO)CCCCNC(=O)[C@@H](NC(=O)OCc1ccncc1)C(c1ccccc1)c1ccccc1)S(=O)(=O)c1ccc(N)cc1` had a pIC50 in assay [1] of 9.41. Further, the pEC50 in assay [2] is 7.70; in assay [3] it was 7.89; in assay [4] it was 8.40.

`CC(C)CN([C@H](CO)CCCCNC(=O)[C@@H](NC(=O)c1ccccc1O)C(c1ccccc1)c1ccccc1)S(=O)(=O)c1ccc(N)cc1` gave a pIC50 in assay [1] of 9.20. For the same compound, the values for the pEC50 in assay [2] and in assay [3] were 7.19 and 6.87, respectively.

Turning to `CC(C)CN([C@H](CO)CCCCNC(=O)[C@@H](NC(=O)c1ccc(O)cc1)C(c1ccccc1)c1ccccc1)S(=O)(=O)c1ccc(N)cc1`, the pIC50 in assay [1] was 9.28. Moreover, the pEC50 is 7.06 in assay [2] and 7.47 in assay [3].

`CC(C)CN([C@H](CO)CCCCNC(=O)[C@@H](NC(=O)OC(C)(C)C)C(c1ccccc1)c1ccccc1)S(=O)(=O)c1ccc(N)cc1` showed a pIC50 in assay [1] of 9.40. Also, the negative-log EC50 (pEC50) in assay [2] was 7.39; in assay [3], 6.54.

On to `COC(=O)N[C@H](C(=O)NCCCC[C@@H](CO)N(CC(C)C)S(=O)(=O)c1ccc(N)cc1)C(c1ccccc1)c1ccccc1` [PPL-100], for which the pIC50 in assay [1] is 9.30. Moreover, the results for the pEC50 in assay [3] and in assay [4] were 7.42 and 7.72, respectively.
